# From ChEMBL document CHEMBL3272006, “Synthesis of some 1, 8- and 2, 8-disubstituted derivatives of adenosine cyclic 3', 5'-phosphate and their interaction with some enzymes of cAMP metabolism” (J Med Chem, 1976)
# How the values were obtained:
# Bos taurus = species: Bos taurus; assay: Ratio of Ka for cAMP to Ka for compound for bovine brain protein kinase in presence of 0.5 nmol [32P]ATP-gamma by liquid scintillation spectrometer
# Oryctolagus cuniculus = species: Oryctolagus cuniculus; assay: Activity of rabbit kidney PDE assessed as enzyme-mediated compound hydrolysis after 10 to 60 mins by colorimetric assay relative to cAMP; format: tissue-based
# Outline: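 Rabbit kidney enzyme; 0.60 ml mix with 3.0 µmol cyclic nucleotide (5 mM), 3.0 µmol Tris HCl pH 7.5, 6 µmol MgCl2, 0.1–0.3 mg protein. Incubated usually 10–60 min, stopped by heating, bacterial alkaline phosphatase added, released phosphate read colorimetrically. Rate expressed relative to cAMP hydrolysis (nmol 5'-AMP per min).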
# [1] = Inhibition of rabbit lung PDE assessed as inhibition 8-[3H]-cAMP substrate hydrolysis; design: species or system Oryctolagus cuniculus; conditions: read-out: I50
# Outline: (§1)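 Beef heart or rabbit lung enzyme; 0.5 ml with 25 µmol Tris HCl pH 7.5, 5 µmol MgCl2, 20–200 µg protein, 80 pmol 8-[3H]cAMP, varying inhibitor levels. Times set by pilot runs. Heat stop, snake venom 5'-nucleotidase converts product to nucleoside, unreacted cyclic nucleotide bound to Dowex-1, nucleoside radioactivity counted. Nucleotidase interference checked with [14C]-5'-AMP.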
# [2] = Inhibition of bovine heart PDE assessed as inhibition 8-[3H]-cAMP substrate hydrolysis; design: species or system Bos taurus; conditions: read-out: I50; outline: as §1
SMILES,Ratio (Bos taurus),fold change (FC) (Oryctolagus cuniculus),IC50 [1],IC50 [2]
CCCCc1nc(N)c2ncn([C@@H]3O[C@@H]4COP(=O)(O)O[C@H]4[C@H]3O)c2n1,0.46,0.64,3 µM,10 µM
CCCCc1nc(N)c2nc(SCc3ccccc3)n([C@@H]3O[C@@H]4COP(=O)(O)O[C@H]4[C@H]3O)c2n1,1.1,< 0.05,9.5 µM,7.1 µM
CCCCc1nc(N)c2nc(Sc3ccc(Cl)cc3)n([C@@H]3O[C@@H]4COP(=O)(O)O[C@H]4[C@H]3O)c2n1,2.2,< 0.05,11 µM,5 µM
Cc1nc(N)c2nc(N=[N+]=[N-])n([C@@H]3O[C@@H]4COP(=O)(O)O[C@H]4[C@H]3O)c2n1,0.45,0.16,67 µM,50 µM
Cn1cnc2c(ncn2[C@@H]2O[C@@H]3COP(=O)(O)O[C@H]3[C@H]2O)c1=N,0.012,0.16,65 µM,80 µM
Cn1cnc2c(nc(SCc3ccccc3)n2[C@@H]2O[C@@H]3COP(=O)(O)O[C@H]3[C@H]2O)c1=N,1.3,,61 µM,67 µM
Nc1c2ncn([C@@H]3O[C@@H]4COP(=O)(O)O[C@H]4[C@H]3O)c2nc[n+]1[O-],0.45,0.33,35 µM,50 µM
Cc1nc(N)c2nc(SCc3ccccc3)n([C@@H]3O[C@@H]4COP(=O)(O)O[C@H]4[C@H]3O)c2n1,0.95,0.05,9.5 µM,4.3 µM
Cc1nc(N)c2ncn([C@@H]3O[C@@H]4COP(=O)(O)O[C@H]4[C@H]3O)c2n1,0.16,0.83,1.6 µM,1.1 µM
Cc1nc(N)c2nc(Sc3ccc(Cl)cc3)n([C@@H]3O[C@@H]4COP(=O)(O)O[C@H]4[C@H]3O)c2n1,2.3,0.05,33 µM,5 µM

# Continued, values first:
Ratio (Bos taurus),fold change (FC) (Oryctolagus cuniculus),IC50 [1],IC50 [2],SMILES
0.66,< 0.05,17 µM,11 µM,CCCCc1nc(N)c2nc(Br)n([C@@H]3O[C@@H]4COP(=O)(O)O[C@H]4[C@H]3O)c2n1
3.4,0.15,25 µM,30 µM,Cc1nc(N)c2nc(Br)n([C@@H]3O[C@@H]4COP(=O)(O)O[C@H]4[C@H]3O)c2n1
2.9,< 0.05,40 µM,,Nc1ncnc2c1nc(Br)n2[C@@H]1O[C@@H]2COP(=O)(O)O[C@H]2[C@H]1O
0.15,< 0.05,400 µM,59 µM,Nc1c2nc(Br)n([C@@H]3O[C@@H]4COP(=O)(O)O[C@H]4[C@H]3O)c2nc[n+]1[O-]
0.68,< 0.05,80 µM,43 µM,[N-]=[N+]=Nc1nc2c(N)ncnc2n1[C@@H]1O[C@@H]2COP(=O)(O)O[C@H]2[C@H]1O
18,< 0.05,200 µM,,Nc1ncnc2c1nc(Sc1ccc(Cl)cc1)n2[C@@H]1O[C@@H]2COP(=O)(O)O[C@H]2[C@H]1O
2.1,< 0.05,53 µM,17 µM,Nc1ncnc2c1nc(SCc1ccccc1)n2[C@@H]1O[C@@H]2COP(=O)(O)O[C@H]2[C@H]1O
